Laboratory results as given in ChEMBL document CHEMBL1124793, “Comparative reactivity of 1-carba-1-dethiacephalosporins with cephalosporins” (J Med Chem, 1990).
In brackets after ≈: the same amount, converted by molar mass.

Experiments:
[1] = Pseudo-first-order rate constant at pH 10 and 35 degrees Centigrade; type: ADME
Outline: (§1)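 Parent β-lactam loss followed by HPLC, starting at 3.9 × 10^-4–1 × 10^-3 M, at 35 °C and μ = 0.5. pH was held at 10 by a pH-stat adding NaOH. Pseudo-first-order rate constants were derived, with half-lives from these rates. Some runs were done at pH 11, and the constant was taken as 1/10 of the observed value, assuming proportionality to [OH].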

[2] = Half-life is evaluated; type: ADME; outline: as §1
[3] = system: Escherichia coli; experiment: Inhibitory activity against Escherichia coli EC14; type: functional
Outline: (§2)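 Agar dilution: compounds were diluted in 0.1 M phosphate buffer, pH 7.0, and mixed at 50 °C into Mueller–Hinton agar with 1% Bacto-Supplement C. Fresh overnight cultures were diluted to about 1 × 10^4 cells/μL and spotted at 1 μL. Plates were incubated overnight at 35 °C in ambient air. MIC (μg/mL) was the lowest concentration preventing visible growth.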

[4] = system: Enterobacter cloacae; experiment: In vitro inhibitory activity against Enterobacter cloacae EB5; type: functional; outline: as §2
[5] = system: Haemophilus influenzae; experiment: In vitro inhibitory activity against Haemophilus influenza C.L; type: functional; outline: as §2
[6] = system: Klebsiella pneumoniae; experiment: In vitro inhibitory activity against Klebsiella X26; type: functional; outline: as §2
[7] = system: Pseudomonas aeruginosa; experiment: In vitro inhibitory activity against Pseudomonas aeruginosa X258; type: functional; outline: as §2
[8] = system: Providencia rettgeri; experiment: In vitro inhibitory activity against Proteus rettgeri C24; type: functional; outline: as §2
[9] = system: Staphylococcus aureus; experiment: In vitro inhibitory activity against Staphylococcus aureus X1.1; type: functional; outline: as §2
[10] = system: Streptococcus pyogenes; experiment: In vitro inhibitory activity against Streptococcus pyogenes Park; type: functional; outline: as §2
[11] = Pseudo-first-order rate constant at pH 10, micro=0.5, 35 degrees Centigrade; type: ADME; outline: as §1
[12] = system: Escherichia coli; experiment: In vitro inhibitory activity against Escherichia coli EC14; type: functional; outline: as §2
[13] = system: Pseudomonas aeruginosa; experiment: In vitro in vitro inhibitory activity against Pseudomonas aeruginosa X258; type: functional; outline: as §2

Row | Structure (SMILES) | K [1] [h⁻¹] | half-life [2] [h] | MIC [3] [µg/mL] | MIC [4] [µg/mL] | MIC [5] [µg/mL] | MIC [6] [µg/mL] | MIC [7] [µg/mL] | MIC [8] [µg/mL] | MIC [9] [µg/mL] | MIC [10] [µg/mL] | K [11] [h⁻¹] | MIC [12] [µg/mL] | MIC [13] [µg/mL]
1 | O=C(Cc1cccs1)N[C@@H]1C(=O)N2C(C(=O)O)=C(C(=O)O)CC[C@H]12 | 0.0105 | 66 |  |  |  |  |  |  |  |  |  |  | 
2 | CS(=O)(=O)OC1=C(C(=O)O)N2C(=O)[C@@H](NC(=O)COc3ccccc3)[C@H]2SC1 | 1.91 | 0.363 | 64 (≈ 149 µM) | 128 (≈ 299 µM) | 4 (≈ 9.34 µM) | 8 (≈ 18.7 µM) | 128 (≈ 299 µM) | 128 (≈ 299 µM) | 0.125 (≈ 0.292 µM) | 0.015 (≈ 0.035 µM) |  |  | 
3 | COCC1=C(C(=O)O)N2C(=O)[C@@H](NC(=O)COc3ccccc3)[C@H]2CC1 |  | 46.5 |  | 128 (≈ 355 µM) | 8 (≈ 22.2 µM) | 8 (≈ 22.2 µM) | 128 (≈ 355 µM) | 128 (≈ 355 µM) | 0.5 (≈ 1.39 µM) | 0.25 (≈ 0.694 µM) | 0.0149 | 32 (≈ 88.8 µM) | 
4 | O=C(COc1ccccc1)N[C@@H]1C(=O)N2C(C(=O)O)=C(Cl)CC[C@H]12 |  | 15.8 |  | 128 (≈ 365 µM) | 4 (≈ 11.4 µM) | 8 (≈ 22.8 µM) | 128 (≈ 365 µM) | 128 (≈ 365 µM) | 1 (≈ 2.85 µM) | 0.25 (≈ 0.713 µM) | 0.0438 | 8 (≈ 22.8 µM) | 
5 | CO/N=C(\C(=O)N[C@@H]1C(=O)N2C(C(=O)[O-])=C(C[n+]3ccccc3)CS[C@H]12)c1csc(N)n1 | 1.85 | 0.375 |  | 0.06 (≈ 0.126 µM) | 0.06 (≈ 0.126 µM) | 0.03 (≈ 0.0632 µM) | 2 (≈ 4.21 µM) | 0.03 (≈ 0.0632 µM) | 1 (≈ 2.11 µM) | 0.03 (≈ 0.0632 µM) |  | 0.03 (≈ 0.0632 µM) | 
6 | O=C(Cc1cccs1)N[C@@H]1C(=O)N2C(C(=O)O)=C(C(=O)O)CS[C@H]12 | 0.34 | 2.04 |  |  |  |  |  |  |  |  |  |  | 
7 | COCC1=C(C(=O)O)N2C(=O)[C@@H](NC(=O)COc3ccccc3)[C@H]2SC1 | 0.368 | 1.88 |  | 128 (≈ 338 µM) | 2 (≈ 5.29 µM) | 32 (≈ 84.6 µM) | 128 (≈ 338 µM) | 128 (≈ 338 µM) | 0.25 (≈ 0.661 µM) | 0.12 (≈ 0.317 µM) |  | 128 (≈ 338 µM) | 
8 | O=C(COc1ccccc1)N[C@@H]1C(=O)N2C(C(=O)O)=C(Cl)CS[C@H]12 | 0.895 | 0.774 |  | 128 (≈ 347 µM) | 2 (≈ 5.42 µM) | 8 (≈ 21.7 µM) | 128 (≈ 347 µM) | 128 (≈ 347 µM) | 0.25 (≈ 0.678 µM) | 0.25 (≈ 0.678 µM) |  | 64 (≈ 174 µM) | 
9 | COC(=O)C1=C(C(=O)O)N2C(=O)[C@@H](NC(=O)Cc3cccs3)[C@H]2CC1 |  | 0.867 |  | 128 (≈ 351 µM) | 1 (≈ 2.74 µM) | 0.25 (≈ 0.686 µM) | 128 (≈ 351 µM) | 8 (≈ 22 µM) | 0.25 (≈ 0.686 µM) |  | 0.799 | 1 (≈ 2.74 µM) | 
10 | CS(=O)(=O)OC1=C(C(=O)O)N2C(=O)[C@@H](NC(=O)COc3ccccc3)[C@H]2CC1 | 0.089 | 7.79 |  | 128 (≈ 312 µM) | 8 (≈ 19.5 µM) | 8 (≈ 19.5 µM) | 128 (≈ 312 µM) | 128 (≈ 312 µM) | 0.5 (≈ 1.22 µM) | 0.5 (≈ 1.22 µM) |  | 32 (≈ 78 µM) | 
11 | CC1=C(C(=O)O)N2C(=O)[C@@H](NC(=O)COc3ccccc3)[C@H]2CC1 |  | 433 |  | 128 (≈ 387 µM) | 32 (≈ 96.9 µM) | 32 (≈ 96.9 µM) | 128 (≈ 387 µM) | 128 (≈ 387 µM) | 4 (≈ 12.1 µM) | 1 (≈ 3.03 µM) | 0.0016 | 128 (≈ 387 µM) | 
12 | CO/N=C(\C(=O)N[C@@H]1C(=O)N2C(C(=O)O)=CCC[C@H]12)c1csc(N)n1 | 0.00565 | 123 |  | 0.06 (≈ 0.164 µM) | 0.008 (≈ 0.0219 µM) | 0.008 (≈ 0.0219 µM) | 32 (≈ 87.6 µM) | 0.008 (≈ 0.0219 µM) | 16 (≈ 43.8 µM) | 0.015 (≈ 0.0411 µM) |  | 0.008 (≈ 0.0219 µM) | 
13 | COC(=O)C1=C(C(=O)O)N2C(=O)[C@@H](NC(=O)Cc3cccs3)[C@H]2SC1 | 6.27 | 0.111 |  | 128 (≈ 335 µM) | 2 (≈ 5.23 µM) | 2 (≈ 5.23 µM) |  | 128 (≈ 335 µM) | 0.5 (≈ 1.31 µM) | 0.03 (≈ 0.0784 µM) |  | 2 (≈ 5.23 µM) | 128 (≈ 335 µM)
14 | CC1=C(C(=O)O)N2C(=O)[C@@H](NC(=O)COc3ccccc3)[C@H]2SC1 | 0.0793 | 8.74 |  | 128 (≈ 367 µM) | 16 (≈ 45.9 µM) | 64 (≈ 184 µM) | 128 (≈ 367 µM) | 128 (≈ 367 µM) | 4 (≈ 11.5 µM) | 1 (≈ 2.87 µM) |  | 128 (≈ 367 µM) | 
15 | CO/N=C(\C(=O)N[C@@H]1C(=O)N2C(C(=O)[O-])=C(C[n+]3ccccc3)CC[C@H]12)c1csc(N)n1 | 0.0628 | 11 |  | 0.06 (≈ 0.131 µM) | 0.5 (≈ 1.1 µM) | 0.03 (≈ 0.0657 µM) | 2 (≈ 4.38 µM) | 0.06 (≈ 0.131 µM) | 4 (≈ 8.76 µM) | 0.015 (≈ 0.0329 µM) |  | 0.03 (≈ 0.0657 µM) | 
16 | N[C@@H](C(=O)N[C@@H]1C(=O)N2C(C(=O)O)=C(Cl)CS[C@H]12)c1ccccc1 [CEFACLOR ANHYDROUS] | 0.944 | 0.734 |  | 32 (≈ 87 µM) | 1 (≈ 2.72 µM) | 0.25 (≈ 0.68 µM) | 128 (≈ 348 µM) | 128 (≈ 348 µM) | 1 (≈ 2.72 µM) | 0.5 (≈ 1.36 µM) |  | 0.25 (≈ 0.68 µM) | 
17 | CO/N=C(\C(=O)N[C@@H]1C(=O)N2C(C(=O)O)=CCS[C@H]12)c1csc(N)n1 [CEFTIZOXIME] | 0.114 | 6.08 |  | 0.06 (≈ 0.156 µM) | 0.015 (≈ 0.0391 µM) | 0.008 (≈ 0.0209 µM) | 32 (≈ 83.5 µM) | 0.008 (≈ 0.0209 µM) | 4 (≈ 10.4 µM) | 0.015 (≈ 0.0391 µM) |  | 0.015 (≈ 0.0391 µM) | 
18 | N[C@@H](C(=O)N[C@@H]1C(=O)N2C(C(=O)O)=C(Cl)CC[C@H]12)c1ccccc1 [LORACARBEF ANHYDROUS] | 0.0324 | 21.4 |  | 4 (≈ 11.4 µM) | 0.5 (≈ 1.43 µM) | 0.25 (≈ 0.715 µM) | 128 (≈ 366 µM) | 128 (≈ 366 µM) | 2 (≈ 5.72 µM) | 1 (≈ 2.86 µM) |  | 0.25 (≈ 0.715 µM) | 
